Results from publication PMC7717620 (Nucleosides, nucleotides & nucleic acids, 2019).
Entries after “also recorded” stand apart in the source; their conditions may differ.

Tests used:
human cardiomyocytes [1] = assay: cellular accumulation and metabolism in human cardiomyocytes; assay type: in vitro ADME; conditions: 10 μM
Huh-7 cells = assay: intracellular metabolism in Huh-7 cells; assay type: in vitro ADME, human; conditions: Huh-7, 50 μM, 4 h
[2] = test system: primary monkey hepatocytes; assay: intracellular metabolism in primary monkey hepatocytes; assay type: in vitro ADME; conditions: 50 μM, 4 h
primary rat hepatocytes = assay: intracellular metabolism in primary rat hepatocytes; assay type: in vitro ADME; conditions: 50 μM, 4 h
[3] = test system: primary human hepatocytes; assay: intracellular metabolism in primary human hepatocytes; assay type: in vitro ADME; conditions: 50 μM, 4 h
[4] = test system: HCV genotype 1 b RNA replication; assay: subgenomic HCV replicon system, inhibition of HCV RNA replication in Huh-7 cells; assay type: cell-based, hepatitis C virus; conditions: HCV genotype 1 b subgenomic replicon
Procedure, shortened: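 HCV genotype 1b subgenomic replicon in Huh-7 cells. HCV RNA and cellular ribosomal RNA were extracted and amplified, so replication and cytotoxicity were read in the same cells.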

HepG2 cells = assay: intracellular metabolism in HepG2 cells; assay type: in vitro ADME, human; conditions: HepG2, 50 μM, 4 h
[5] = test system: primary mouse hepatocytes; assay: intracellular metabolism in primary mouse hepatocytes; assay type: in vitro ADME; conditions: 50 μM, 4 h
human cardiomyocytes [6] = assay: recording of human cardiomyocyte beating patterns; assay type: cell-based; conditions: for change in beating rate or rhythm of cardiomyocytes (observation): up to 48 h
primary dog hepatocytes = assay: intracellular metabolism in primary dog hepatocytes; assay type: in vitro ADME; conditions: 50 μM, 4 h
patients = conditions: of the 34 patients treated, phase IIb; cited from earlier work
monkey heart and kidney = conditions: three weeks post a three-week dosing (week 6); cited from earlier work
[7] = all three concentrations (2, 10 and 50 μM)

CC(C)(CO)C(=O)SCCOP(=O)(NCc1ccccc1)OC[C@H]1O[C@@H](n2cnc3c(=O)[nH]c(N)nc32)[C@](C)(O)[C@@H]1O (mixture of isomers) [IDX-184, S-(2-(((((2R,3R,4R,5R)-5-(2-Amino-6-oxo-1,6-dihydro-9H-purin-9-yl)-3,4-dihydroxy-4-methyltetrahydrofuran-2-yl)methoxy)(benzylamino)phosphoryl)oxy)ethyl) 3-hydroxy-2,2-dimethylpropanethioate]
Intracellular concentration in human cardiomyocytes: Prodrugs (human cardiomyocytes [1]; 4 h): 21 ± 1 pmol/10^6 cells | Intracellular concentration in human cardiomyocytes: Prodrugs (human cardiomyocytes [1]; 8 h): 9.8 ± 1.4 pmol/10^6 cells | intact prodrug level, times lower than BMS-986094 (human cardiomyocytes [1]; human cardiomyocytes, 8 h): 83 times | Intracellular concentration: Prodrugs (Huh-7 cells): 11 ± 1 pmol/10^6 cells | Intracellular concentration: Prodrugs [2]: 75 ± 3 pmol/10^6 cells | Intracellular concentration: Prodrugs (primary rat hepatocytes): 1,100 ± 471 pmol/10^6 cells | Intracellular concentration: Prodrugs [3]: 160 ± 18 pmol/10^6 cells | Replicon Huh-7 EC50 [4]: sub-micromolar | Intracellular concentration: Prodrugs (HepG2 cells): 21 ± 1 pmol/10^6 cells | Intracellular concentration: Prodrugs [5]: 220 ± 3 pmol/10^6 cells | Beating rate of human cardiomyocytes (human cardiomyocytes [6]; 2 μM, 2 h): 32.0 ± 0 beats/minute | Beating rate of human cardiomyocytes (human cardiomyocytes [6]; 2 μM, 4 h): 31.5 ± 0.7 beats/minute | Beating rate of human cardiomyocytes (human cardiomyocytes [6]; 2 μM, 8 h): 37.0 ± 1.4 beats/minute | Beating rate of human cardiomyocytes (human cardiomyocytes [6]; 2 μM, 12 h): 36.0 ± 1.4 beats/minute | Beating rate of human cardiomyocytes (human cardiomyocytes [6]; 2 μM, 24 h): 32.5 ± 0.7 beats/minute | Beating rate of human cardiomyocytes (human cardiomyocytes [6]; 2 μM, 48 h): 24.0 ± 1.4 beats/minute | Beating rate of human cardiomyocytes (human cardiomyocytes [6]; 10 μM, 2 h): 30.0 ± 1.4 beats/minute | Beating rate of human cardiomyocytes (human cardiomyocytes [6]; 10 μM, 4 h): 30.0 ± 0 beats/minute | Beating rate of human cardiomyocytes (human cardiomyocytes [6]; 10 μM, 8 h): 34.0 ± 0 beats/minute | Beating rate of human cardiomyocytes (human cardiomyocytes [6]; 10 μM, 12 h): 34.0 ± 1.4 beats/minute | Beating rate of human cardiomyocytes (human cardiomyocytes [6]; 10 μM, 24 h): 31.0 ± 1.4 beats/minute | Beating rate of human cardiomyocytes (human cardiomyocytes [6]; 10 μM, 48 h): 25.0 ± 1.4 beats/minute | Beating rate of human cardiomyocytes (human cardiomyocytes [6]; 50 μM, 2 h): 33.0 ± 0 beats/minute | Beating rate of human cardiomyocytes (human cardiomyocytes [6]; 50 μM, 4 h): 31.5 ± 0.7 beats/minute | Beating rate of human cardiomyocytes (human cardiomyocytes [6]; 50 μM, 8 h): 34.5 ± 0.7 beats/minute | Beating rate of human cardiomyocytes (human cardiomyocytes [6]; 50 μM, 12 h): 34.5 ± 0.7 beats/minute | Beating rate of human cardiomyocytes (human cardiomyocytes [6]; 50 μM, 24 h): 34.5 ± 4.9 beats/minute | Beating rate of human cardiomyocytes (human cardiomyocytes [6]; 50 μM, 48 h): 27.5 ± 0.7 beats/minute | change in beating rate or rhythm of cardiomyocytes (observation) (human cardiomyocytes [6]; [7]): no obvious beating rate change; also recorded: no apparent change in beating; also recorded: no apparent changes to beat rate or rhythm | Intracellular concentration: Prodrugs (primary dog hepatocytes): 110 ± 2 pmol/10^6 cells

COc1nc(N)nc2c1ncn2[C@@H]1O[C@H](COP(=O)(N[C@@H](C)C(=O)OCC(C)(C)C)Oc2cccc3ccccc23)[C@@H](O)[C@@]1(C)O (stereo partly drawn) [BMS-986094, Neopentyl ((((2R,3R,4R,5R)-5-(2-amino-6-methoxy-9H-purin-9-yl)-3,4-dihydroxy-4-methyltetrahydrofuran-2-yl)methoxy)(naphthalen-1-yloxy)phosphoryl)-L-alaninate]
Intracellular concentration in human cardiomyocytes: NTP (triphosphate of N) (human cardiomyocytes [1]; 4 h): BLOQ | Intracellular concentration in human cardiomyocytes: Prodrugs (human cardiomyocytes [1]; 4 h): 800 ± 118 pmol/10^6 cells | Intracellular concentration in human cardiomyocytes: NTP (triphosphate of N) (human cardiomyocytes [1]; 8 h): BLOQ | Intracellular concentration in human cardiomyocytes: Prodrugs (human cardiomyocytes [1]; 8 h): 810 ± 80 pmol/10^6 cells | level of intact prodrug, fold higher than DAPN-PD (human cardiomyocytes [1]; human cardiomyocytes, 4 h): 11 fold | level of intact prodrug, fold higher than IDX-184 (human cardiomyocytes [1]; human cardiomyocytes, 4 h): 37 fold | deaths (patients): one death | patients with some evidence of cardiac dysfunction (patients): 14 | Intracellular concentration: Prodrugs (Huh-7 cells): 2,900 ± 358 pmol/10^6 cells | parent prodrug level, times the level observed for DAPN-PD (Huh-7 cells): 17 times | parent prodrug level, times the level observed for IDX-184 (Huh-7 cells): 260 times | Intracellular concentration: Prodrugs [2]: 150 ± 19 pmol/10^6 cells | Intracellular concentration: Prodrugs (primary rat hepatocytes): 52 pmol/10^6 cells | levels of 2’-C-Me-GTP in the heart and kidney (monkey heart and kidney): 2,610–4,280 ng/mL | Intracellular concentration: Prodrugs [3]: 4,100 ± 569 pmol/10^6 cells | Intracellular concentration: Prodrugs (HepG2 cells): 2,400 ± 9 pmol/10^6 cells | parent prodrug level, times the level observed for DAPN-PD (HepG2 cells): 6 times | parent prodrug level, times the level observed for IDX-184 (HepG2 cells): 110 times | Intracellular concentration: NTP (triphosphate of N) [5]: undetectable and BLOQ | Intracellular concentration: Prodrugs [5]: 880 ± 135 pmol/10^6 cells | Beating rate of human cardiomyocytes (human cardiomyocytes [6]; 2 μM, 2 h): 31.0 ± 0 beats/minute | Beating rate of human cardiomyocytes (human cardiomyocytes [6]; 2 μM, 4 h): 30.5 ± 0.7 beats/minute | Beating rate of human cardiomyocytes (human cardiomyocytes [6]; 2 μM, 8 h): 34.5 ± 0.7 beats/minute | Beating rate of human cardiomyocytes (human cardiomyocytes [6]; 2 μM, 12 h): 36.0 ± 0 beats/minute | Beating rate of human cardiomyocytes (human cardiomyocytes [6]; 2 μM, 24 h): 32.5 ± 0.7 beats/minute | Beating rate of human cardiomyocytes (human cardiomyocytes [6]; 2 μM, 48 h): 26.5 ± 0.7 beats/minute | change in beating rate or rhythm of cardiomyocytes (observation) (human cardiomyocytes [6]; 2 μM): no clear change in beating rate or rhythm | Beating rate of human cardiomyocytes (human cardiomyocytes [6]; 10 μM, 2 h): 31.0 ± 0 beats/minute | Beating rate of human cardiomyocytes (human cardiomyocytes [6]; 10 μM, 4 h): 31.0 ± 0 beats/minute | Beating rate of human cardiomyocytes (human cardiomyocytes [6]; 10 μM, 8 h): 35.0 ± 0 beats/minute | Beating rate of human cardiomyocytes (human cardiomyocytes [6]; 10 μM, 12 h): 36.0 ± 0 beats/minute | Beating rate of human cardiomyocytes (human cardiomyocytes [6]; 10 μM, 24 h): 34.5 ± 0.7 beats/minute | Beating rate of human cardiomyocytes (human cardiomyocytes [6]; 10 μM, 48 h): 35.5 ± 2.1 beats/minute | change in beating rate or rhythm of cardiomyocytes (observation) (human cardiomyocytes [6]; 10 μM): changes to both beat rate and rhythm were noted; also recorded: higher beating rates were observed starting from 12 h | time until cardiomyocytes stopped beating (human cardiomyocytes [6]; 50 μM): ≤ 2 h | Beating rate of human cardiomyocytes (human cardiomyocytes [6]; 50 μM, 2 h): 0 ± 0 beats/minute | Beating rate of human cardiomyocytes (human cardiomyocytes [6]; 50 μM, 4 h): 0 ± 0 beats/minute | Beating rate of human cardiomyocytes (human cardiomyocytes [6]; 50 μM, 8 h): 0 ± 0 beats/minute | Beating rate of human cardiomyocytes (human cardiomyocytes [6]; 50 μM, 12 h): 32.0 beats/minute | Beating rate of human cardiomyocytes (human cardiomyocytes [6]; 50 μM, 24 h): 34.0 ± 0 beats/minute | Beating rate of human cardiomyocytes (human cardiomyocytes [6]; 50 μM, 48 h): 0 ± 0 beats/minute | rhythm of cardiomyocytes (observation) (human cardiomyocytes [6]; 50 μM, beating resumed briefly at 12 and 24 h): very unstable rhythm | Intracellular concentration: Prodrugs (primary dog hepatocytes): 2,200 ± 68 pmol/10^6 cells

CC(C)OC(=O)[C@H](C)N[P@](=O)(OC[C@H]1O[C@@H](n2ccc(=O)[nH]c2=O)[C@](C)(F)[C@@H]1O)Oc1ccccc1 [Sofosbuvir, sofosbuvir]
Intracellular concentration in human cardiomyocytes: Prodrugs (human cardiomyocytes [1]; 4 h): 56 ± 3 pmol/10^6 cells | Intracellular concentration in human cardiomyocytes: Prodrugs (human cardiomyocytes [1]; 8 h): 42 ± 4 pmol/10^6 cells | Beating rate of human cardiomyocytes (human cardiomyocytes [6]; 2 μM, 2 h): 36.5 ± 2.1 beats/minute | Beating rate of human cardiomyocytes (human cardiomyocytes [6]; 2 μM, 4 h): 35.0 ± 1.4 beats/minute | Beating rate of human cardiomyocytes (human cardiomyocytes [6]; 2 μM, 8 h): 38.5 ± 0.7 beats/minute | Beating rate of human cardiomyocytes (human cardiomyocytes [6]; 2 μM, 12 h): 36.5 ± 0.7 beats/minute | Beating rate of human cardiomyocytes (human cardiomyocytes [6]; 2 μM, 24 h): 33.0 ± 0 beats/minute | Beating rate of human cardiomyocytes (human cardiomyocytes [6]; 2 μM, 48 h): 25.5 ± 0.7 beats/minute | Beating rate of human cardiomyocytes (human cardiomyocytes [6]; 10 μM, 2 h): 34.0 ± 1.4 beats/minute | Beating rate of human cardiomyocytes (human cardiomyocytes [6]; 10 μM, 4 h): 33.0 ± 1.4 beats/minute | Beating rate of human cardiomyocytes (human cardiomyocytes [6]; 10 μM, 8 h): 35.0 ± 1.4 beats/minute | Beating rate of human cardiomyocytes (human cardiomyocytes [6]; 10 μM, 12 h): 33.5 ± 0.7 beats/minute | Beating rate of human cardiomyocytes (human cardiomyocytes [6]; 10 μM, 24 h): 30.0 ± 0 beats/minute | Beating rate of human cardiomyocytes (human cardiomyocytes [6]; 10 μM, 48 h): 23.0 ± 0 beats/minute | Beating rate of human cardiomyocytes (human cardiomyocytes [6]; 50 μM, 2 h): 32.5 ± 0.7 beats/minute | Beating rate of human cardiomyocytes (human cardiomyocytes [6]; 50 μM, 4 h): 32.0 ± 0 beats/minute | Beating rate of human cardiomyocytes (human cardiomyocytes [6]; 50 μM, 8 h): 34.5 ± 0.7 beats/minute | Beating rate of human cardiomyocytes (human cardiomyocytes [6]; 50 μM, 12 h): 33.0 ± 1.4 beats/minute | Beating rate of human cardiomyocytes (human cardiomyocytes [6]; 50 μM, 24 h): 29.5 ± 0.7 beats/minute | Beating rate of human cardiomyocytes (human cardiomyocytes [6]; 50 μM, 48 h): 23.5 ± 0.7 beats/minute | change in beating rate or rhythm of cardiomyocytes (observation) (human cardiomyocytes [6]; [7]): no apparent change in beating rate or rhythm
